M18AAP inhibitor: PfM18AAP enzyme inhibition. inhibition, % at 7.35 µM. AID 1822. recombinant PfM18AAP, H-Glu-NHMec fluorogenic cleavage. 290,000 compounds, 1.2% hits;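 active means inhibition above the campaign mean inhibition over all tested compounds plus 3 SD, cut at about 28% in these data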
CHOP inh: CHOP inhibition in unfolded protein response. CHO-K1 CHOP-promoter luciferase, tunicamycin-induced, 15-18 h. inhibition, % at 10 µM. 220,000 compounds, 3.8% hits;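 active means compounds that reduced the stress-induced luciferase reporter signal by more than about 70% of percent inhibition, limit read from the data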
p97 inhibitor: blocks human p97 ATPase activity. recombinant p97 ATPase, Kinase-Glo ATP luminescence, 3 h. inhibition, % at 8 µM. 220,000 compounds, 0.42% hits; in the data active means inhibition above about 15%
Target sequence (P55072 whole entry, looked up): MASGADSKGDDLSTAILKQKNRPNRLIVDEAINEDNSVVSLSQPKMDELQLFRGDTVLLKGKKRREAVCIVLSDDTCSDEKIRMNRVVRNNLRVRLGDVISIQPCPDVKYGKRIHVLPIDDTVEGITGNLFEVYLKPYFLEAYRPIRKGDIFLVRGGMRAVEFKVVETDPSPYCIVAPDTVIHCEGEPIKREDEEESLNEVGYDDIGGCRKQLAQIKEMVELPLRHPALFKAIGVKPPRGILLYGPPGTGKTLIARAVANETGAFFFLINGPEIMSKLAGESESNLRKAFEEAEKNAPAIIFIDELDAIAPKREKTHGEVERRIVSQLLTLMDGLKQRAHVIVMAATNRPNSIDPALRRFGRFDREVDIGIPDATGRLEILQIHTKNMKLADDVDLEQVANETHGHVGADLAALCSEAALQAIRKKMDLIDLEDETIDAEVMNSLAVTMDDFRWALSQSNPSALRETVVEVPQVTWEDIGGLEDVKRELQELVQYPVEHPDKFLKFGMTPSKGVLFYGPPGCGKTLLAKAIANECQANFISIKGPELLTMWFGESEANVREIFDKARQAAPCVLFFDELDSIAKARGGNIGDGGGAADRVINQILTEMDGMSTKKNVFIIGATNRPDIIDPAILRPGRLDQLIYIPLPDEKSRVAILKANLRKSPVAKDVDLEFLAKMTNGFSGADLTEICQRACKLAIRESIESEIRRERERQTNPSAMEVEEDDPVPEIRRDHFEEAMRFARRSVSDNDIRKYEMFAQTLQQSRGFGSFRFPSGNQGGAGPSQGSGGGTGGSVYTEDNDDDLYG
NS3 helicase inh: HCV NS3 helicase inhibition; NS3 helicase DNA unwinding, Cy5 molecular beacon fluorescence; 290,000 compounds, 0.56% hits; inhibition, % at 10.9 µM;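 active means inhibition above the mean of all tested compounds plus 3 SD, set per campaign, cut at about 35% in these data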
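System: NS3 helicase fragment of HCV / Schedule: 1 h at 25 °C / Control set: DMSO alone as 0% and 110 µM thioflavine S as 100% / Reagent: Cy5/quencher beacon DNA duplex and ATP to start / Technique: Cy5 fluorescence / Replication: singlicate / Evaluation: % inhibition of end-to-start signal ratio versus controls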
XBP1 UPR activ: activators of adaptive arm of unfolded protein response (XBP1); CHO-XBP1 luciferase reporter, IRE1-XBP1 UPR activation, luminescence; percent of tunicamycin response, DMSO as zero; activation, % at 20 µM; 330,000 compounds, 0.33% hits;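 active means versus positive control, 20 µM dose yields 30% or more activation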
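Material: CHO cell line with stable XBP1 luciferase reporter; buffer or medium: F12 medium containing 10% fetal bovine serum; compound: single point, 20 µM final compound, 1% DMSO; incubation: 6 h treatment, 37 °C; measured by: glow luminescence from Steady-Glo reagent; evaluation: activation, % of tunicamycin; control set: tunicamycin high, DMSO low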
UPR CHOP act: activators of apoptotic arm of unfolded protein response (CHOP) | AID 449763 | 330,000 compounds, 0.34% hits | CHO-CHOP luciferase reporter, UPR activation, luminescence; percent of tunicamycin response over DMSO baseline | activation, % at 10 µM;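 active means at 10 µM dose, activation of 40% or more, normalized to positive control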
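measured by = luciferase luminescence | assay system = CHO-CHOP cells, stable luciferase reporter of PERK-eIF2a-CHOP signalling | amount = 500 reporter cells seeded per well | timing = 6 h compound exposure at 37 °C after overnight seeding | controls = positive tunicamycin 10 µg/mL, negative DMSO alone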
Each line names hits and unclear results; the compound was inactive in the other large screens. This is a sample that favours compounds with a hit; in the whole collection about 4.5% have one here.

COc1ccc(N2CC(C(=O)N3CCN(C(=O)c4ccco4)CC3)CC2=O)cc1 (stereo unspecified)	none (no result: CHOP inh, p97 inhibitor)
COc1ccc(C2CC(C)(c3ccc(OC)cc3OC)Nc3ccccc3N2)c(OC)c1 (stereo unspecified)	CHOP inh 79.7
Cc1ccc(C(=O)OC2CCS(=O)(=O)c3sccc32)cc1 (stereo unspecified)	CHOP inh 77
Cc1c(C(=O)Nc2ccc(-c3nnc4n3CCCCC4)cc2)oc2c1ccc1ccccc12	CHOP inh 95
CC(C)c1nc(N2CCN(C(=O)c3ccco3)CC2)c2c3c(sc2n1)CCCC3	CHOP inh 73.8
Cc1cc(-c2csc(N)n2)c(C)n1CCC(C)C	CHOP inh 79
CC1Cc2ccccc2N1C(=O)Cc1cccs1 (stereo unspecified)	CHOP inh 70.6
CCNc1nc(NCC)nc(N/N=C/c2ccc(N(C)C)cc2)n1	none
CC(C)CCNC(=O)c1onc(CSc2ccc(F)c(F)c2)c1C(=O)NCCC(C)C	none (no result: M18AAP inhibitor, p97 inhibitor, NS3 helicase inh)
C/C(CCC1CC(C)(C)OC1=O)=N\NC(N)=S (stereo unspecified)	none
COc1cccc(OCCCOc2ccccc2C(C)C)c1	CHOP inh 71
O=C(Cc1ccc(Br)cc1)OCC(=O)N1CCCCCC1	none (no result: M18AAP inhibitor, CHOP inh, p97 inhibitor, NS3 helicase inh)
O=C(Cc1csc(Nc2nc(=S)[nH]c3ccccc23)n1)NCc1cccc(Cl)c1	CHOP inh 80
CC(C(=O)NCC1CCCCC1)N(C)CC(=O)Nc1ccc(N2CCOCC2)cc1 (stereo unspecified)	none
O=C(CCCN1C(=O)NC2(CCCC2)C1=O)Nc1ccc(Cl)c(S(=O)(=O)N2CCOCC2)c1	none (no result: M18AAP inhibitor, CHOP inh, p97 inhibitor, NS3 helicase inh)
CCc1cccc2c1NC1(CCCC1)CC2C (stereo unspecified)	CHOP inh 91.1
N#CC(C#N)=C/C(C#N)=C(/N)N1CCN(c2ccc(Cl)cc2)CC1	CHOP inh 80.4
CCc1c(O)nc(SCC(=O)Nc2ccc(OC)cc2)n(C2CCCCC2)c1=O	CHOP inh 77.2
O=C(O)c1ccc(/C=C/c2nc3ccccc3c(=O)[nH]2)cc1	none (no result: CHOP inh, p97 inhibitor)
COc1ccc(S(=O)(=O)Nc2ccc3ccccc3c2)cc1C	CHOP inh 89
O=C(Nc1ccc2c(c1)CCC2)c1cc(S(=O)(=O)Nc2ccc(F)cc2)c(Cl)cc1Cl	CHOP inh 78
Cc1cc(C(=O)N/N=C/c2cccs2)no1	none
COc1cc(-c2nc(-c3ccccc3)c(-c3cccs3)[nH]2)cc(OC)c1OC	none
CCCCNc1nc(N)ncc1[N+](=O)[O-]	p97 inhibitor 14.6
Cc1[nH]n(-c2ccccc2)c(=O)c1C(c1ccc(O)c([N+](=O)[O-])c1)c1c(C)[nH]n(-c2ccccc2)c1=O	p97 inhibitor 14.6 (no result: CHOP inh)
S=c1[nH]nc(-c2ccco2)n1/N=C/c1ccc(Cl)cc1	M18AAP inhibitor 31 (no result: XBP1 UPR activ, UPR CHOP act)
O=C(Nc1cccc(S(=O)(=O)Nc2ccc(Cl)cc2)c1)c1cc2c(s1)CCCC2	CHOP inh 76
Cc1ccc(-c2cc(C(=O)NCCN3CCOCC3)c3ccccc3n2)o1	none (no result: CHOP inh, p97 inhibitor)
Fc1ccc(COc2ccccc2C(=S)N2CCCC2)cc1	none
CC(OC(=O)CCN1C(=O)c2cccc([N+](=O)[O-])c2C1=O)C(=O)Nc1cc(Cl)cc(Cl)c1 (stereo unspecified)	CHOP inh 82
O=C(NNC(=O)C1CC=CCC1C(=O)O)c1ccc(Cl)cc1 (stereo unspecified)	none
Cc1sc2ncnc(SCC(=O)NC(C)(C)C)c2c1C	none
COc1ccc(NC(=O)c2ccccc2NC(=O)CSc2ccccc2)cc1	none
CCOC(=O)c1ccc(NC(=O)CCc2nc(-c3ccccc3Cl)no2)cc1	CHOP inh 81
C=CC[n+]1c(/C=C2\C=Cc3cc(C)ccc3N2CC)ccc2ccccc21	CHOP inh 72
CC(C)Cn1c(SCc2nc3ccccc3c(=O)[nH]2)nc2ccccc2c1=O	CHOP inh 82
O=c1[nH]c(=O)n(Cc2ccccc2)c2nc(-c3ccco3)cc(C(F)(F)F)c12	CHOP inh 70.9
CC(=O)Nc1ccc(S(=O)(=O)NCC2(N3CCOCC3)CCCCC2)cc1	none (no result: M18AAP inhibitor, CHOP inh, p97 inhibitor, NS3 helicase inh)
Cc1ccccc1NCC(=O)N/N=C/C(Br)=C/c1ccccc1	CHOP inh 94.1
O=C1/C(=C/N(C(=O)c2ccco2)c2ccc(Cl)cc2)Sc2ccccc21	CHOP inh 88 (no result: XBP1 UPR activ, UPR CHOP act)
O=C(Nc1ccc(Cl)cc1)OC(CN1CCCCC1)C(F)(F)F (stereo unspecified)	CHOP inh 74.2
CCc1nc(N2CCCCC2C(=O)O)c2oc3ccccc3c2n1 (stereo unspecified)	none
COc1cccc(C(=O)Nn2cnnc2)c1	M18AAP inhibitor 30
Cc1onc(-c2ccccc2)c1C(=O)Nc1nnc(COc2ccc(Cl)cc2)s1	CHOP inh 89
Fc1ccc(-n2nnc(-c3cnc4ccccc4c3)n2)cc1	CHOP inh 71.5
CSc1ccc(CN(C)C(=O)c2cccc(S(=O)(=O)N3CCN(Cc4ccccc4)CC3)c2)cc1	none (no result: M18AAP inhibitor, CHOP inh, p97 inhibitor, NS3 helicase inh)
COc1cccc(OC)c1C(=O)OCC(=O)NC(=O)NCc1ccccc1	none
CSc1nc(-c2ccc(Cl)cc2)nn1S(=O)(=O)c1ccc(Cl)cc1	CHOP inh 72.0
C/C(=N\NC(=S)NC1CCCCC1)c1cccs1	none
COCCCn1c(C)cc(C(=O)CN2c3cccc4cccc(c34)S2(=O)=O)c1C	none (no result: M18AAP inhibitor, CHOP inh, p97 inhibitor, NS3 helicase inh)
CC(C)COP(=O)(OCC(C)C)C(Nc1ccccc1)c1ccccc1 (stereo unspecified)	none
COc1ccc2ccccc2c1/C=N/N1C(=O)CSC1=S	M18AAP inhibitor 29.5
COc1ccccc1Nc1nnc(SCC(=O)Nc2cc(C)on2)s1	CHOP inh 95.3
CC1CCN(S(=O)(=O)c2ccc(Cl)cc2Br)CC1	CHOP inh 78
O=C(COC(=O)c1ccc(O)cc1)Nc1ccc(S(=O)(=O)N2CCCC2)cc1	none (no result: M18AAP inhibitor, CHOP inh, p97 inhibitor, NS3 helicase inh)
COc1ccc(C(=O)/C=C/c2cc(C(=O)O)cc3c2OCOC3)c(O)c1	none
CCOc1ccc(S(=O)(=O)Nc2cccc(C(=O)N(C)CC(=O)Nc3cccc(OC)c3)c2)cc1	none (no result: M18AAP inhibitor, CHOP inh, p97 inhibitor, NS3 helicase inh)
COC(=O)CCCC(=O)N1CCCC(C(=O)c2ccc(OC)cc2C)C1 (stereo unspecified)	none
COc1ccc(CN(C)C(=O)Cn2cnc3c(NCc4ccccc4)ncnc32)cc1OC	none (no result: M18AAP inhibitor, CHOP inh, p97 inhibitor, NS3 helicase inh)
O=C(NCCC1=CCCCC1)c1ccc2c(c1)N(Cc1ccccc1)C(=O)CS2	none
Cc1cccc(NNC(=S)Nc2c(C)cccc2C)c1	M18AAP inhibitor 30 (no result: CHOP inh, p97 inhibitor)
O=C(N/N=C1/CC(c2ccccc2)Oc2ccccc21)C1CC1 (stereo unspecified)	CHOP inh 93.0
